Source: ChEMBL document CHEMBL4118130, “Modular synthesis of new C-aryl-nucleosides and their anti-CML activity” (Bioorg Med Chem Lett, 2018)
The source made the active and inactive calls. The calls are words filed in the database; no cut-off is given here.

How the values were obtained:
K562 [1] = experiment: Cytotoxicity in drug sensitive human K562 cells assessed as reduction in cell viability at 10 uM incubated for 48 hrs by XTT assay relative to imatinib; format: functional
K-562R [2] = experiment: Cytotoxicity in imatinib-resistant human K562R cells assessed as reduction cell viability incubated for 48 hrs by XTT assay; format: functional, cell-based
Method in brief: (§1)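 K562-S (imatinib-sensitive) or K562-R (imatinib-resistant) CML cells were exposed to a range of concentrations for 48 h. Viability was read by XTT, and the IC50 was derived from the dose-response.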

K562 [3] = experiment: Cytotoxicity in drug sensitive human K562 cells assessed as reduction cell viability incubated for 48 hrs by XTT assay; format: functional, cell-based; conditions: for IC50: K562, 48 h; method in brief: as §1
K-562R [4] = experiment: Induction of apoptosis in imatinib-resistant human K562R cells assessed as induction of caspase-3 cleavage after 6 hrs by Western blot method; format: functional, cell-based
Method in brief: (§2)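 Cell lysates were probed by western blot for procaspase 3 and for PARP, its preferred substrate, in K562-S and K562-R cells. Cleavage was scored after 6 h and 24 h of treatment.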

K562 [5] = experiment: Induction of apoptosis in drug sensitive human K562 cells assessed as induction of PARP cleavage after 6 hrs by Western blot method; format: functional, cell-based; method in brief: as §2
K562 [6] = experiment: Potency index, ratio of IC50 for AICAR to IC50 for test compound in drug sensitive human K562 cells assessed as reduction cell viability incubated for 48 hrs by XTT assay; format: functional
K562 [7] = experiment: Induction of apoptosis in drug sensitive human K562 cells assessed as induction of caspase-3 cleavage after 6 hrs by Western blot method; format: functional, cell-based; method in brief: as §2
K-562R [8] = experiment: Induction of apoptosis in imatinib-resistant human K562R cells assessed as induction of PARP cleavage after 24 hrs by Western blot method; format: functional, cell-based; method in brief: as §2
K562 [9] = experiment: Inhibition of autophagy in drug sensitive human K562 cells assessed as reduction in LC3-II accumulation by Western blot method; format: functional, cell-based
Method in brief: (§3)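 Western blot of LC3 lipidation and cleavage, scored as conversion of LC3-I to LC3-II, in K562-S and K562-R cells. Untreated cells served as the baseline for LC3-II accumulation.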

K562 [10] = experiment: Induction of apoptosis in drug sensitive human K562 cells assessed as induction of PARP cleavage after 24 hrs by Western blot method; format: functional, cell-based; method in brief: as §2
K-562R [11] = experiment: Induction of apoptosis in imatinib-resistant human K562R cells assessed as induction of caspase-3 cleavage after 24 hrs by Western blot method; format: functional, cell-based; method in brief: as §2
K562 [12] = experiment: Induction of apoptosis in drug sensitive human K562 cells assessed as induction of caspase-3 cleavage after 24 hrs by Western blot method; format: functional, cell-based; method in brief: as §2
K-562R [13] = experiment: Inhibition of autophagy in imatinib-resistant human K562R cells assessed as reduction in LC3-II accumulation by Western blot method; format: functional, cell-based; method in brief: as §3
K-562R [14] = experiment: Induction of apoptosis in imatinib-resistant human K562R cells assessed as induction of PARP cleavage after 6 hrs by Western blot method; format: functional, cell-based; method in brief: as §2

| Compound | Activity (K562 [1]) | further results |
| --- | --- | --- |
| COc1ccc(-c2cccn2C)cc1[C@@H]1O[C@H](COC(C)=O)[C@@H](OC(C)=O)[C@H]1OC(C)=O | Active |  |
| COc1ccc(C#Cc2ccc(OC)c([C@@H]3O[C@H](CO)[C@@H](O)[C@H]3O)c2)cc1 | Active |  |
| COc1ccc(C#Cc2ccc(F)cc2)cc1[C@@H]1O[C@H](CO)[C@@H](O)[C@H]1O | Active |  |
| COc1ccc(-c2cc3ccccc3s2)cc1[C@@H]1O[C@H](CO)[C@@H](O)[C@H]1O | 16% |  |
| COc1ccc(C#Cc2ccsc2)cc1[C@@H]1O[C@H](CO)[C@@H](O)[C@H]1O | Active |  |
| COc1ccc(C#Cc2ccccc2)cc1[C@@H]1O[C@H](COC(C)=O)[C@@H](OC(C)=O)[C@H]1OC(C)=O | inactive |  |
| Cc1ccc(NC(=O)c2ccc(CN3CCN(C)CC3)cc2)cc1Nc1nccc(-c2cccnc2)n1 [IMATINIB] |  | IC50 (K-562R [2]): > 50 µM; IC50 (K562 [3]): 1.1 µM |
| COc1ccc(-c2ccc(C)cc2)cc1[C@@H]1O[C@H](CO)[C@@H](O)[C@H]1O | Active |  |
| NC(=O)c1ncn([C@@H]2O[C@H](CO)[C@@H](O)[C@H]2O)c1N [ACADESINE] |  | IC50 (K-562R [2]): 800 µM |
| COc1ccc(C#Cc2ccsc2)cc1[C@@H]1O[C@H](COC(C)=O)[C@@H](OC(C)=O)[C@H]1OC(C)=O | inactive |  |
| COc1ccc(C#Cc2ccc(C)cc2)cc1[C@@H]1O[C@H](COC(C)=O)[C@@H](OC(C)=O)[C@H]1OC(C)=O | Active |  |
| COc1ccc(C#Cc2ccc(C)cc2)cc1[C@@H]1O[C@H](CO)[C@@H](O)[C@H]1O | Active |  |
| COc1ccc(-c2cc3ccccc3s2)cc1[C@@H]1O[C@H](COC(C)=O)[C@@H](OC(C)=O)[C@H]1OC(C)=O | >30 - 80% | Activity (K-562R [4]): inactive; Activity (K562 [5]): inactive; Ratio IC50 (K562 [6]): 200; Activity (K562 [7]): inactive; Activity (K-562R [8]): inactive; IC50 (K-562R [2]): 2.9 µM; inhibition (K562 [9]): Active; Activity (K562 [10]): inactive; Activity (K-562R [11]): inactive; Activity (K562 [12]): inactive; Activity (K562 [3]): Dose-dependent effect; IC50 (K562 [3]): 4 µM; inhibition (K-562R [13]): Active; Activity (K-562R [14]): inactive |
| COc1ccc(-c2cccs2)cc1[C@@H]1O[C@H](CO)[C@@H](O)[C@H]1O | Active |  |
| COc1ccc(C#Cc2ccc(F)cc2)cc1[C@@H]1O[C@H](COC(C)=O)[C@@H](OC(C)=O)[C@H]1OC(C)=O | Active |  |
| COc1ccc(-c2ccco2)cc1[C@@H]1O[C@H](COC(C)=O)[C@@H](OC(C)=O)[C@H]1OC(C)=O | Active |  |
| COc1ccc(-c2ccc3[nH]ccc3c2)cc1[C@@H]1O[C@H](COC(C)=O)[C@@H](OC(C)=O)[C@H]1OC(C)=O | Active |  |
| COc1ccc(-c2ccc(C)cc2)cc1[C@@H]1O[C@H](COC(C)=O)[C@@H](OC(C)=O)[C@H]1OC(C)=O | Active |  |
| COc1ccc(-c2ccccc2)cc1[C@@H]1O[C@H](COC(C)=O)[C@@H](OC(C)=O)[C@H]1OC(C)=O | Active |  |
| COc1ccc(-c2ccccc2)cc1[C@@H]1O[C@H](CO)[C@@H](O)[C@H]1O | Active |  |
| COc1ccc(C#Cc2ccccc2)cc1[C@@H]1O[C@H](CO)[C@@H](O)[C@H]1O | Active |  |
| COc1ccc(-c2ccc3[nH]ccc3c2)cc1[C@@H]1O[C@H](CO)[C@@H](O)[C@H]1O | Active |  |
| COc1ccc(-c2cccc3ccccc23)cc1[C@@H]1O[C@H](COC(C)=O)[C@@H](OC(C)=O)[C@H]1OC(C)=O | >30% |  |
| COc1ccc(-c2ccco2)cc1[C@@H]1O[C@H](CO)[C@@H](O)[C@H]1O | Active |  |
| COc1ccc(-c2cccs2)cc1[C@@H]1O[C@H](COC(C)=O)[C@@H](OC(C)=O)[C@H]1OC(C)=O | >30% |  |
| COc1ccc(C#Cc2ccc(OC)c([C@@H]3O[C@H](COC(C)=O)[C@@H](OC(C)=O)[C@H]3OC(C)=O)c2)cc1 | >30% |  |
| COc1ccc(-c2cccc3ccccc23)cc1[C@@H]1O[C@H](CO)[C@@H](O)[C@H]1O | Active |  |
| COc1ccc(-c2cccn2C)cc1[C@@H]1O[C@H](CO)[C@@H](O)[C@H]1O | Active |  |
